Test results reported in paper PMC4017091 (Bioorganic & medicinal chemistry, 2013).
Entries after “also recorded” stand apart in the source; their conditions may differ.

Key:
human 5-LOX [1] = target: T1, human 5-LOX (Homo sapiens, UniProt P09917); test: Michaelis-Menten enzyme kinetics of human 5-LOX versus ATP or linoleic acid; assay type: biochemical; conditions: for type of modulation versus linoleic acid: varied linoleic acid
T1 sequence (P09917 1-674): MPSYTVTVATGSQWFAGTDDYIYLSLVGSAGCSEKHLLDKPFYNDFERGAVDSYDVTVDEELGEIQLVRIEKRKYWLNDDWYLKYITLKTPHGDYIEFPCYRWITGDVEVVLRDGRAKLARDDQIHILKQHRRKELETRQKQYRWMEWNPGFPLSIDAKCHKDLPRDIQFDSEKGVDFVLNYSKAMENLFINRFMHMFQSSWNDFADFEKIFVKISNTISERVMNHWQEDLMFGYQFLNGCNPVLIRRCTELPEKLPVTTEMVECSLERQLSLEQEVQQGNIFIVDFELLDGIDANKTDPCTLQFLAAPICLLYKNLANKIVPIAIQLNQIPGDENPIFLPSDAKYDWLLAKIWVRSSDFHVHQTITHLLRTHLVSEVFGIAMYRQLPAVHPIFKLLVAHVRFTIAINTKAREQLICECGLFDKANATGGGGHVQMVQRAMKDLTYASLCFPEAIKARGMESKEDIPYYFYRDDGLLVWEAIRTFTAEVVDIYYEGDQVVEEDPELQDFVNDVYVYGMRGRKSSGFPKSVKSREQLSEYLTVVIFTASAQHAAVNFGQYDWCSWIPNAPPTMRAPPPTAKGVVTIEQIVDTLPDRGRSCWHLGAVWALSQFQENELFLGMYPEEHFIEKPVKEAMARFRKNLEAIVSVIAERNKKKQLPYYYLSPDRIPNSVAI

human 5-LOX [2] = target: T1, human 5-LOX; test: Human 5-LOX inhibition screening UV assay; assay type: biochemical; conditions: 50 μM compound; 100 μM linoleic acid substrate; 10 min pre-incubation
Outline: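 Human 5-LOX was diluted 1:4000 in 50 mM Tris pH 7.5 with 2 mM EDTA and 2 mM CaCl2, plus ATP (2 mM stock). It was pre-incubated 10 min at room temperature with test compound diluted from DMSO stock, or a DMSO-only control. Linoleic acid (20 mM ethanolic stock) was added, and HPOD conjugated diene formation was followed at 234 nm over 20 min. Residual activity was taken relative to the control. Three independent experiments; mean with SD.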

h-5-LOX = target: T2, h-5-LOX (Homo sapiens, UniProt P09917); test: h-5-LOX activity with arachidonic acid as substrate; assay type: biochemical; conditions: 50 μM compound; 100 μM arachidonic acid
T2 sequence (P09917 1-674): T1 sequence (P09917 1-674)

[3] = target: T3, COX-2 (human recombinant) (Homo sapiens, UniProt P35354); test: COX-2 inhibition screening assay; assay type: biochemical; conditions: 50 μM compound; 2 mM arachidonic acid substrate
T3 sequence (P35354 18-604): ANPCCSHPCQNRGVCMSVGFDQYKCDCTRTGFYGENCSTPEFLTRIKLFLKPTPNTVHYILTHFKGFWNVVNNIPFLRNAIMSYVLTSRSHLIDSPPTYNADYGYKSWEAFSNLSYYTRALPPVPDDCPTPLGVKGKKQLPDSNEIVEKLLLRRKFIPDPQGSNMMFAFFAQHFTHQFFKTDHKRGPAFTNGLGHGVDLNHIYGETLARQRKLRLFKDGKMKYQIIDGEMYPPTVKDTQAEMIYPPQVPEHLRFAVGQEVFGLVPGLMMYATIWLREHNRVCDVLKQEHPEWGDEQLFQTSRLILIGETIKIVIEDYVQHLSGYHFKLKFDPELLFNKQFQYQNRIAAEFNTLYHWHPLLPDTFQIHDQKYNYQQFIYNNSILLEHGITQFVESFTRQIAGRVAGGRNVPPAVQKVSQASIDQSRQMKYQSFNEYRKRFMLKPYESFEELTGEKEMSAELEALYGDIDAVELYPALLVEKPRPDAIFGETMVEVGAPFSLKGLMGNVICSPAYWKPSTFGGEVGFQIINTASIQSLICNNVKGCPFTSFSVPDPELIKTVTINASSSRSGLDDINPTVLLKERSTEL
Outline: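 Human recombinant COX-2 was diluted 1:1000 in 0.1 M Tris pH 8.0 with hematin. It was pre-incubated 5 min at room temperature with test compound from a 1.1 mM DMSO solution, or DMSO for the positive control. Freshly made TMPD and then arachidonic acid were added, with no arachidonic acid in negative controls. After 5 more min at room temperature, TMPD oxidation was read at 550 nm. Triplicate; mean with SD.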

[4] = test system: soybean lipoxygenase-1 (SLO-1); conditions: cited from earlier work
potato 5-lipoxygenase = conditions: cited from earlier work
[5] = linoleic acid conversion, non-essential activation model

CCCCCOc1ccc(COc2cccc(O)c2C(=O)[O-])cc1.[K+] [Compound 23a, potassium 2-hydroxy-6-((4-(pentyloxy)benzyl)oxy)benzoate]
α (change in the affinity of substrate binding) (human 5-LOX [1]; [5]): 0.0438 | β (change in the catalytic constant) (human 5-LOX [1]; [5]): 1.76 | type of modulation versus ATP (human 5-LOX [1]; varied ATP, 100 μM linoleic acid): non-competitive activation | type of modulation versus linoleic acid (human 5-LOX [1]; 100 μM ATP): non-essential mixed type activation | activation of linoleic acid conversion versus compound concentration (human 5-LOX [1]; various concentrations of compound, linoleic acid substrate): concentration dependent activation | Vmax^app (human 5-LOX [1]; versus ATP, 12.5 μM 23a, 100 μM linoleic acid): 0.3861 ± 0.0073 µM/s | Vmax^app (human 5-LOX [1]; versus ATP, 25 μM 23a, 100 μM linoleic acid): 0.5236 ± 0.0137 µM/s | Vmax^app (human 5-LOX [1]; versus linoleic acid, 12.5 μM 23a, 100 μM ATP): 2.39 ± 0.07 µM/s | Vmax^app (human 5-LOX [1]; versus linoleic acid, 25 μM 23a, 100 μM ATP): 2.70 ± 0.05 µM/s | effect on h-5-LOX activity (in words) (human 5-LOX [2]): strong activation | modulation of h-5-LOX activity toward arachidonic acid (h-5-LOX): no modulation; also recorded: no effect

CCCCCCCCCCc1cccc(O)c1C(=O)O [Compound 15]
effect on COX-2 activity (in words) [3]: little inhibition | effect on h-5-LOX activity (in words) (human 5-LOX [2]): little inhibition

CCCCCCCCCCCCCCCc1cc(O)cc(O)c1C(=O)O [Compound 17]
effect on h-5-LOX activity (in words) (human 5-LOX [2]): slight improvement in the inhibitory potency

CC(C)CCCC(C)CCOc1ccc(COc2cccc(O)c2C(=O)[O-])cc1.[K+] (stereo not drawn) [Compound 23d, Potassium 2-((4-((3,7-dimethyloctyl)oxy)benzyl)oxy)-6-hydroxybenzoate]
Ki′ (dissociation constant of inhibitor to enzyme-substrate complex) (human 5-LOX [1]; linoleic acid conversion, mixed type inhibition model): 140 µM | type of modulation versus linoleic acid (human 5-LOX [1]; 100 μM ATP): mixed-type inhibition | Vmax^app (human 5-LOX [1]; versus linoleic acid, 25 μM 23d): 1.84 ± 0.25 µM/s | Vmax^app (human 5-LOX [1]; versus linoleic acid, 50 μM 23d): 1.47 ± 0.16 µM/s | modulation of h-5-LOX activity toward arachidonic acid (h-5-LOX): no modulation; also recorded: no effect

CCCCCCCCCOc1ccc(COc2cccc(O)c2C(=O)[O-])cc1.[K+] [Compound 23c, Potassium 2-hydroxy-6-((4-(nonyloxy)benzyl)oxy)benzoate]
effect on h-5-LOX activity (in words) (human 5-LOX [2]): no or little inhibition

Oc1ccccc1-c1nc2ccccc2o1 [Compound 25, 2-(benzo[d]oxazol-2-yl)phenol]
effect on h-5-LOX activity (in words) (human 5-LOX [2]): did not inhibit; also recorded: no inhibition

CCCCCCCOc1ccc(COc2cccc(O)c2C(=O)[O-])cc1.[K+] [Compound 23b, Potassium 2-((4-(heptyloxy)benzyl)oxy)-6-hydroxybenzoate]
effect on h-5-LOX activity (in words) (human 5-LOX [2]): no or little inhibition

CCCCCCCc1ccc(CCc2cc(O)cc(O)c2C(=O)O)cc1 [Compound 19]
effect on soybean lipoxygenase-1 (SLO-1) [4]: allosteric inhibitor

CCCCCCCCCCCCCCOc1cccc(O)c1C(=O)O [Compound 21]
effect on potato 5-LOX (potato 5-lipoxygenase): strong activation; also recorded: allosteric activator | effect on h-5-LOX activity (in words) (human 5-LOX [2]): neither inhibition nor activation

CCCCC/C=C\C/C=C\CCCCCCCC(=O)O [linoleic acid]
Km (human 5-LOX [1]; read-out: Km of the substrate for h-5-LOX, no modulator): 600 µM

CCCCCCCCCCCCCCCc1cccc(O)c1C(=O)O [Compound 14, Anacardic acid, reference compound]
effect on COX-2 activity (in words) [3]: little inhibition | effect on h-5-LOX activity (in words) (human 5-LOX [2]): little inhibition

CCCCCc1cccc(O)c1C(=O)O [Compound 16]
effect on COX-2 activity (in words) [3]: little inhibition | effect on h-5-LOX activity (in words) (human 5-LOX [2]): little inhibition
